Laboratory results from ChEMBL document CHEMBL1129055, “Synthesis, in vitro antiviral evaluation, and stability studies of bis(S-acyl-2-thioethyl) ester derivatives of 9-[2-(phosphonomethoxy)ethyl]adenine (PMEA) as potential PMEA prodrugs with improved oral bioavailability” (J Med Chem, 1996).

What was measured:
[1] = Half-life in culture medium.; format: ADME
[2] = tested on: MT4; assay: (§1) Compound was tested for antiviral activity against the MT-4 cell lines infected with HIV-1.; format: functional, cell-based; conditions: Homo sapiens
How it was run: (§2)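 MT-4 cells infected with 50 TCID50 HIV-1 IIIB for 30 min, washed twice, then cultured 5 days with graded compound concentrations. Protection from virus-induced cytopathogenicity read by MTT reduction to formazan. EC50 taken from median effect plot of dose-effect data.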

[3] = Half-life in RPMI1640 medium.; format: ADME
[4] = tested on: Vero; assay: (§3) Compound was tested for antiviral activity against the Vero cells infected with HSV-1.; format: functional, cell-based; conditions: Chlorocebus sabaeus
How it was run: (§4)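 Confluent cells in MEM with 5% FBS infected with 100 CCID50 virus (HSV-1 strain F or HSV-2 strain G) for 1 h at 37 °C, then exposed to compound from 1 mM to 1 uM. Cytopathic effect scored daily. EC50 is the concentration that reduces CPE by 50% once CPE is complete in untreated infected controls.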

[5] = tested on: MRC5; assay: (§5) Compound was tested for antiviral activity against the MRC-5 cells infected with HSV-1.; format: functional; conditions: Homo sapiens; how it was run: as §4
[6] = tested on: CEM-SS; assay: (§6) Compound was tested for antiviral activity against the CEM-SS cell lines infected with HIV-1.; format: functional; conditions: Homo sapiens
[7] = tested on: CEM-SS; assay: as §6; format: functional, cell-based; conditions: Homo sapiens
How it was run: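 CEM-SS cells infected with 100 TCID50 HIV-LAI for 30 min, unbound virus removed by two washes, then cultured 5 days with graded compound concentrations. Virus production quantified as reverse transcriptase activity in culture supernatant. EC50 derived from median effect plot of dose-effect data.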

[8] = Partition coefficient (logP); format: physicochemical; conditions: octanol/water
How it was run: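 Octanol/water partition coefficient (logP) determined by HPLC using a microscale method adapted from earlier work on nucleoside analogues.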

[9] = tested on: Vero; assay: Compound was tested for antiviral activity against the Vero cells infected with HSV-2; format: functional, cell-based; conditions: Chlorocebus sabaeus; how it was run: as §4
[10] = tested on: MT4; assay: as §1; format: functional; conditions: Homo sapiens; how it was run: as §2
[11] = Percent decomposition in water at specified pH 7.2; conditions: buffer
[12] = tested on: MRC5; assay: Compound was tested for antiviral activity against the MRC-5 cells infected with HSV-2.; format: functional, cell-based; conditions: Homo sapiens; how it was run: as §4
[13] = tested on: Vero; assay: as §3; format: functional; conditions: Chlorocebus sabaeus
[14] = tested on: MRC5; assay: as §5; format: functional, cell-based; conditions: Homo sapiens; how it was run: as §4

SMILES	half-life [1] [h]	EC50 [2] [µM]	half-life [3] [h]	EC50 [4] [µM]	CC50 [5] [µM]	CC50 [6] [µM]	EC50 [7] [µM]	logP ([8]; read-out: logP)	EC50 [9] [µM]	CC50 [10] [µM]	percent decomposition [11] [%]	EC50 [12] [µM]	CC50 [13] [µM]	EC50 [14] [µM]	logP [8]
Nc1ncnc2c1ncn2CCOCP(=O)(O)OCCSC(=O)c1ccccc1	64.8														
CC(C)(C)C(=O)SCCOP(=O)(O)COCCn1cnc2c(N)ncnc21	230														
CC(=O)SCCOP(=O)(COCCn1cnc2c(N)ncnc21)OCCSC(C)=O	3.7	1.1	> 24	14.2	148	23	0.1	0.32	10.2	7.6	4	8.9	126	12.6	
Nc1ncnc2c1ncn2CCOCP(=O)(OCCSSCCO)OCCSSCCO	38.4	6.9	> 24	22.3	> 100	67	2	0.21	27.4	50	13.9	26.5	> 100	32.3	
Nc1ncnc2c1ncn2CCOCP(=O)(O)O [ADEFOVIR]		> 10		38.5	> 100	> 10	0.42		32.7	> 10		33.5	> 100	29.7	-4.11
CC(=O)SCCOP(=O)(O)COCCn1cnc2c(N)ncnc21	19.2														
CC(C)(C)C(=O)OCOP(=O)(COCCn1cnc2c(N)ncnc21)OCOC(=O)C(C)(C)C [ADEFOVIR DIPIVOXIL]	5	0.08	5	0.87	15.7	4.4	0.04	2.48	1.15	0.74	32.7	0.91	22.6	1.23	
Nc1ncnc2c1ncn2CCOCP(=O)(OCCSC(=O)c1ccccc1)OCCSC(=O)c1ccccc1	25.7	0.41		2.56	18.7	3.9	0.05	3.93	2.89	2.4	1.7	4.75	12.7	3.48	
CC(C)C(=O)SCCOP(=O)(O)COCCn1cnc2c(N)ncnc21	28.8														
CC(C)C(=O)SCCOP(=O)(COCCn1cnc2c(N)ncnc21)OCCSC(=O)C(C)C	8.3	0.51		1.35	30.2	13	0.09	2.31	1.14	3.8	1.6	1.2	23	1.69	
CC(C)(C)C(=O)SCCOP(=O)(COCCn1cnc2c(N)ncnc21)OCCSC(=O)C(C)(C)C	81.6	0.65		1.07	48.5	5.8	0.03	3.41	1.12	15	3	0.97	36.8	1.43	
